Test results reported in ChEMBL document CHEMBL3102784, “Salicylanilide diethyl phosphates: synthesis, antimicrobial activity and cytotoxicity” (Bioorg Med Chem, 2014).
Values after ≈ are worked out from the molar mass of the structure shown. Active and inactive are the calls of the source. The rule behind the calls is not given here.

Columns and labels:
HepG2 = assay: Cytotoxicity against human HepG2 cells after 24 hrs by CellTiter assay; format: cell-based; conditions: HepG2, 24 h
In short: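 HepG2 cells (passage 27–33) in MEM with 10% FBS, L-glutamine and NEAA, seeded at 1×10^4 per well. Treated next day with compounds at 0.1–100 µM (or 0.1–25 µmol/L), triplicates, <1% DMSO, for 24 h at 37 °C, 5% CO2. MTS reagent added for 2 h, absorbance read at 490 nm. IC50 taken against untreated (100%) and 10% DMSO (0%) controls.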

Lichtheimia corymbifera [1] = assay: Antifungal activity against Absidia corymbifera 272 after 24 hrs by broth microdilution method; format: functional; conditions: Lichtheimia corymbifera, 272, 24 h
In short: (§1)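 Broth microdilution in RPMI 1640 with glutamine, fluconazole as reference. For yeasts, MIC is ≥80% growth reduction (IC80) versus control. For filamentous fungi, the value is expressed as IC50. Readings at 24 and 48 h.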

[2] = system: Mycobacterium tuberculosis; assay: Antimycobacterial activity against Mycobacterium tuberculosis H37Rv My 331/88 after 21 days; format: functional; conditions: H37Rv My 331/88, 504 h
In short: (§2)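 Micromethod MIC in Šula's semisynthetic medium at 37 °C. Compounds added in DMSO at 1000 down to 0.032 µmol/L. Isoniazid standard in sterile water at 0.5–250 µmol/L. Inocula: H37Rv 10^3, M. avium 10^5, M. kansasii 10^4. Read at 14 and 21 d, plus 7 d for M. kansasii.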

Staphylococcus aureus [3] = assay: Antibacterial activity against Staphylococcus aureus CCM 4516/08 after 24 hrs by broth microdilution method; format: functional; conditions: CCM 4516/08, 24 h
In short: (§3)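 Broth microdilution in Mueller–Hinton broth, compounds dissolved in DMSO, tested over a dilution series from 500 downward. MIC taken as ≥95% growth reduction (IC95) versus drug-free control. Benzylpenicillin comparator. Readings at 24 and 48 h.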

Pichia kudriavzevii [4] = assay: Antifungal activity against Candida krusei E28 after 48 hrs by broth microdilution method; format: functional; conditions: E28, 48 h; in short: as §1
Pseudomonas aeruginosa = assay: Antibacterial activity against Pseudomonas aeruginosa CCM 1961 at 500 micromol/L after 24 to 48 hrs by broth microdilution method; format: functional, organism-based; in short: as §3
Lichtheimia corymbifera [5] = assay: Antifungal activity against Absidia corymbifera 272 after 48 hrs by broth microdilution method; format: functional; conditions: Lichtheimia corymbifera, 272, 48 h; in short: as §1
Mycobacterium avium [6] = assay: Antimycobacterial activity against isoniazid, rifampicin, ethambutol and ofloxacin-resistant Mycobacterium avium My 330/88 after 21 days; format: functional; conditions: My 330/88, 504 h; in short: as §2
Mycobacterium kansasii [7] = assay: Antimycobacterial activity against Mycobacterium kansasii My 235/80 after 14 days; format: functional; conditions: My 235/80, 336 h; in short: as §2
Trichosporon asahii [8] = assay: Antifungal activity against Trichosporon asahii 1188 after 48 hrs by broth microdilution method; format: functional; conditions: Trichosporon asahii, 1188, 48 h; in short: as §1
Escherichia coli = assay: Antibacterial activity against Escherichia coli CCM 4517 at 500 micromol/L after 24 to 48 hrs by broth microdilution method; format: functional, organism-based; in short: as §3
[9] = system: Staphylococcus epidermidis; assay: Antibacterial activity against Staphylococcus epidermidis H 6966/08 after 24 hrs by broth microdilution method; format: functional; conditions: H 6966/08, 24 h; in short: as §3
Pichia kudriavzevii [10] = assay: Antifungal activity against Candida krusei E28 after 24 hrs by broth microdilution method; format: functional; conditions: E28, 24 h; in short: as §1
Enterococcus sp. = assay: Antibacterial activity against Enterococcus sp. J 14365/08 at 500 micromol/L after 24 to 48 hrs by broth microdilution method; format: functional, organism-based; in short: as §3
Trichosporon asahii [11] = assay: Antifungal activity against Trichosporon asahii 1188 after 24 hrs by broth microdilution method; format: functional; conditions: Trichosporon asahii, 1188, 24 h; in short: as §1
[12] = system: Staphylococcus epidermidis; assay: Antibacterial activity against Staphylococcus epidermidis H 6966/08 after 48 hrs by broth microdilution method; format: functional; conditions: H 6966/08, 48 h; in short: as §3
Staphylococcus aureus [13] = assay: Antibacterial activity against Staphylococcus aureus CCM 4516/08 after 48 hrs by broth microdilution method; format: functional; conditions: CCM 4516/08, 48 h; in short: as §3
[14] = system: Mycobacterium tuberculosis; assay: Antimycobacterial activity against Mycobacterium tuberculosis H37Rv My 331/88 after 14 days; format: functional; conditions: H37Rv My 331/88, 336 h; in short: as §2
[15] = system: Trichophyton mentagrophytes; assay: Antifungal activity against Trichophyton mentagrophytes 445 after 120 hrs by broth microdilution method; format: functional; conditions: Trichophyton mentagrophytes, 445, 120 h
In short: (§4)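 Filamentous dermatophyte tested by broth microdilution in RPMI 1640 with glutamine, fluconazole as reference. Value expressed as IC50 relative to growth control. Read at 72 and 120 h.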

Candida tropicalis = assay: Antifungal activity against Candida tropicalis 156 at 500 micromol/L after 24 to 48 hrs by broth microdilution method; format: functional, organism-based; in short: as §1
Mycobacterium kansasii [16] = assay: Antimycobacterial activity against Mycobacterium kansasii 6509/96 after 7 days; format: functional; conditions: 6509/96, 168 h; in short: as §2
Candida albicans [17] = assay: Antifungal activity against Candida albicans ATCC 44859 after 48 hrs by broth microdilution method; format: functional; conditions: ATCC 44859, 48 h; in short: as §1
Mycobacterium avium [18] = assay: Antimycobacterial activity against isoniazid, rifampicin, ethambutol and ofloxacin-resistant Mycobacterium avium My 330/88 after 14 days; format: functional; conditions: My 330/88, 336 h; in short: as §2
Candida albicans [19] = assay: Antifungal activity against Candida albicans ATCC 44859 after 24 hrs by broth microdilution method; format: functional; conditions: ATCC 44859, 24 h; in short: as §1
Mycobacterium kansasii [20] = assay: Antimycobacterial activity against Mycobacterium kansasii 6509/96 after 14 days; format: functional; conditions: 6509/96, 336 h; in short: as §2
Mycobacterium kansasii [21] = assay: Antimycobacterial activity against Mycobacterium kansasii My 235/80 after 7 days; format: functional; conditions: My 235/80, 168 h; in short: as §2
Klebsiella pneumoniae [22] = assay: Antibacterial activity against ESBL-positive Klebsiella pneumoniae J 14368/08 at 500 micromol/L after 24 to 48 hrs by broth microdilution method; format: functional, organism-based; in short: as §3
Staphylococcus aureus [23] = assay: Antibacterial activity against methicillin-resistant Staphylococcus aureus H 5996/08 after 24 hrs by broth microdilution method; format: functional; conditions: H 5996/08, 24 h; in short: as §3
Mycobacterium kansasii [24] = assay: Antimycobacterial activity against Mycobacterium kansasii 6509/96 after 21 days; format: functional; conditions: 6509/96, 504 h; in short: as §2
Aspergillus fumigatus [25] = assay: Antifungal activity against Aspergillus fumigatus 231 after 48 hrs by broth microdilution method; format: functional; conditions: Aspergillus fumigatus, 231, 48 h; in short: as §1
Klebsiella pneumoniae [26] = assay: Antibacterial activity against Klebsiella pneumoniae D 11750/08 at 500 micromol/L after 24 to 48 hrs by broth microdilution method; format: functional, organism-based; in short: as §3
Aspergillus fumigatus [27] = assay: Antifungal activity against Aspergillus fumigatus 231 after 24 hrs by broth microdilution method; format: functional; conditions: Aspergillus fumigatus, 231, 24 h; in short: as §1
[28] = system: Trichophyton mentagrophytes; assay: Antifungal activity against Trichophyton mentagrophytes 445 after 72 hrs by broth microdilution method; format: functional; conditions: Trichophyton mentagrophytes, 445, 72 h; in short: as §4
Staphylococcus aureus [29] = assay: Antibacterial activity against methicillin-resistant Staphylococcus aureus H 5996/08 after 48 hrs by broth microdilution method; format: functional; conditions: H 5996/08, 48 h; in short: as §3
Mycobacterium kansasii [30] = assay: Antimycobacterial activity against Mycobacterium kansasii My 235/80 after 21 days; format: functional; conditions: My 235/80, 504 h; in short: as §2
Nakaseomyces glabratus = assay: Antifungal activity against Candida glabrata 20/I at 500 micromol/L after 24 to 48 hrs by broth microdilution method; format: functional, organism-based; in short: as §1

CCOP(=O)(OCC)Oc1ccc(Cl)cc1C(=O)Nc1ccc(Cl)c(Cl)c1
IC50 (HepG2): 2.84 µM | MIC50 (Lichtheimia corymbifera [1]): > 500 µM | MIC [2]: 1 µM (≈ 0.453 µg/mL) | MIC95 (Staphylococcus aureus [3]): > 500 µM | MIC80 (Pichia kudriavzevii [4]): > 500 µM | Activity (Pseudomonas aeruginosa): inactive | MIC50 (Lichtheimia corymbifera [5]): > 500 µM | MIC (Mycobacterium avium [6]): 16 µM (≈ 7.24 µg/mL) | MIC (Mycobacterium kansasii [7]): 4 µM (≈ 1.81 µg/mL) | MIC80 (Trichosporon asahii [8]): > 500 µM | Activity (Escherichia coli): inactive | MIC95 [9]: > 500 µM | MIC80 (Pichia kudriavzevii [10]): > 500 µM | Activity (Enterococcus sp.): inactive | MIC80 (Trichosporon asahii [11]): > 500 µM | MIC95 [12]: > 500 µM | MIC95 (Staphylococcus aureus [13]): > 500 µM | MIC [14]: 1 µM (≈ 0.453 µg/mL) | MIC50 [15]: 500 µM (≈ 226 µg/mL) | Activity (Candida tropicalis): inactive | MIC (Mycobacterium kansasii [16]): 4 µM (≈ 1.81 µg/mL) | MIC80 (Candida albicans [17]): > 500 µM | MIC (Mycobacterium avium [18]): 16 µM (≈ 7.24 µg/mL) | MIC80 (Candida albicans [19]): > 500 µM | MIC (Mycobacterium kansasii [20]): 4 µM (≈ 1.81 µg/mL) | MIC (Mycobacterium kansasii [21]): 4 µM (≈ 1.81 µg/mL) | Activity (Klebsiella pneumoniae [22]): inactive | MIC95 (Staphylococcus aureus [23]): > 500 µM | MIC (Mycobacterium kansasii [24]): 4 µM (≈ 1.81 µg/mL) | MIC50 (Aspergillus fumigatus [25]): > 500 µM | Activity (Klebsiella pneumoniae [26]): inactive | MIC50 (Aspergillus fumigatus [27]): > 500 µM | MIC50 [28]: 500 µM (≈ 226 µg/mL) | MIC95 (Staphylococcus aureus [29]): > 500 µM | MIC (Mycobacterium kansasii [30]): 4 µM (≈ 1.81 µg/mL) | Activity (Nakaseomyces glabratus): inactive

CCOP(=O)(OCC)Oc1cc(Cl)ccc1C(=O)Nc1ccc(F)cc1
IC50 (HepG2): 33.8 µM | MIC50 (Lichtheimia corymbifera [1]): > 500 µM | MIC [2]: 16 µM (≈ 6.43 µg/mL) | MIC95 (Staphylococcus aureus [3]): 250 µM (≈ 100 µg/mL) | MIC80 (Pichia kudriavzevii [4]): > 500 µM | Activity (Pseudomonas aeruginosa): inactive | MIC50 (Lichtheimia corymbifera [5]): > 500 µM | MIC (Mycobacterium avium [6]): 32 µM (≈ 12.9 µg/mL) | MIC (Mycobacterium kansasii [7]): 16 µM (≈ 6.43 µg/mL) | MIC80 (Trichosporon asahii [8]): > 500 µM | Activity (Escherichia coli): inactive | MIC95 [9]: > 500 µM | MIC80 (Pichia kudriavzevii [10]): > 500 µM | Activity (Enterococcus sp.): inactive | MIC80 (Trichosporon asahii [11]): > 500 µM | MIC95 [12]: > 500 µM | MIC95 (Staphylococcus aureus [13]): 500 µM (≈ 201 µg/mL) | MIC [14]: 16 µM (≈ 6.43 µg/mL) | MIC50 [15]: 500 µM (≈ 201 µg/mL) | Activity (Candida tropicalis): inactive | MIC (Mycobacterium kansasii [16]): 16 µM (≈ 6.43 µg/mL) | MIC80 (Candida albicans [17]): > 500 µM | MIC (Mycobacterium avium [18]): 32 µM (≈ 12.9 µg/mL) | MIC80 (Candida albicans [19]): > 500 µM | MIC (Mycobacterium kansasii [20]): 32 µM (≈ 12.9 µg/mL) | MIC (Mycobacterium kansasii [21]): 16 µM (≈ 6.43 µg/mL) | Activity (Klebsiella pneumoniae [22]): inactive | MIC95 (Staphylococcus aureus [23]): > 500 µM | MIC (Mycobacterium kansasii [24]): 32 µM (≈ 12.9 µg/mL) | MIC50 (Aspergillus fumigatus [25]): > 500 µM | Activity (Klebsiella pneumoniae [26]): inactive | MIC50 (Aspergillus fumigatus [27]): > 500 µM | MIC50 [28]: 500 µM (≈ 201 µg/mL) | MIC95 (Staphylococcus aureus [29]): > 500 µM | MIC (Mycobacterium kansasii [30]): 16 µM (≈ 6.43 µg/mL) | Activity (Nakaseomyces glabratus): inactive
